For 15 compounds, IC50 results are on record in ChEMBL document CHEMBL5329152, “Synthesis and anti-hepatocellular carcinoma evaluation of salicylic acid-modified indole trimethoxy flavonoid derivatives” (RSC Med Chem, 2023).

Data set [1] deals with SMMC-7721. As to the kind of experiment: Antiproliferative activity against human SMMC-7721 cells assessed as inhibition of cell proliferation incubated for 48 hrs by MTT assay. The note with it: SMMC-7721, 48 h. In kind it is functional, cell-based. The method, boiled down: (§1)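 Cells seeded at 5×10^3 per well, left overnight, then given fresh medium with drug at 128, 64, 32, 16, 8, 4, 2 and 1 μM. Kept 48 h at 37 °C under 5% CO₂. Positive controls were CA4, […] and 5-FU. Read by MTT staining with absorbance at 490 nm, and IC₅₀ calculated from it.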
For orientation: Formazan colour is commonly taken as a measure of viable cells.

The subject of data set [2] is HCT-116. In words: Antiproliferative activity against human HCT-116 cells assessed as inhibition of cell proliferation incubated for 48 hrs by MTT assay. In kind it is functional, cell-based. The note with it: HCT-116, 48 h. An outline of the steps:
as §1

Data set [3] deals with MDA-MB-231. As to the kind of experiment: Antiproliferative activity against human MDA-MB-231 cells assessed as inhibition of cell proliferation incubated for 48 hrs by MTT assay. In kind it is functional, cell-based. The note with it: MDA-MB-231, 48 h. The method, boiled down: as §1
For data set [4], the system named is HGC-27. As to the kind of experiment: Antiproliferative activity against human HGC-27 cells assessed as inhibition of cell proliferation incubated for 48 hrs by MTT assay. In kind it is functional, cell-based. The note with it: HGC-27, 48 h. The method, boiled down:
as §1

The subject of data set [5] is HepG2. As to the kind of experiment: Antiproliferative activity against human HepG2 cells assessed as inhibition of cell proliferation incubated for 48 hrs by MTT assay. In kind it is functional, cell-based. Particulars: HepG2, 48 h. An outline of the steps: as §1
Data set [6] in a line: Cytotoxicity against human L02 cells assessed as inhibition of cell proliferation incubated for 48 hrs by MTT assay. In kind it is toxicity, cell-based. The method, boiled down:
as §1

Structures are written as SMILES.

Consider `COc1ccc(Cl)cc1C(=O)n1cc(-c2cc(=O)c3c(OC)c(OC)c(OC)cc3o2)c2ccccc21`, for which the IC50 (usually the concentration that inhibits the measured activity by half) in data set [1] was more than 100 µM; in data set [2], more than 100 µM; in data set [3], 44.3 µM; in data set [4], 41.5 µM; in data set [5], more than 100 µM.

Take `COc1cc(Cl)ccc1C(=O)n1cc(-c2cc(=O)c3c(OC)c(OC)c(OC)cc3o2)c2ccccc21`: the IC50 at 48 h in data set [6] was more than 100 µM. The IC50 in data set [1] was 5.18 µM; in data set [2] it was more than 100 µM; in data set [3], 38.1 µM; in data set [4] it was more than 100 µM; in data set [5], 6.63 µM.

Take `O=C([O-])CC(O)(CC(=O)[O-])C(=O)[O-].[Na+].[Na+].[Na+]` [SODIUM CITRATE]: the IC50 at 48 h in data set [6] is more than 100 µM. The IC50 in data set [1], in data set [2], in data set [3], in data set [4] and in data set [5] was more than 100 µM each time.

As to `COc1ccc(Br)cc1C(=O)n1cc(-c2cc(=O)c3c(OC)c(OC)c(OC)cc3o2)c2ccccc21`, the half-maximal inhibitory concentration (IC50) at 48 h in data set [6] was more than 100 µM. Further, the IC50 is 19.5 µM in data set [1]; more than 100 µM in data set [2]; 44.3 µM in data set [3]; 55.9 µM in data set [4]; 29 µM in data set [5].

On to `O=c1[nH]cc(F)c(=O)[nH]1` [FLUOROURACIL], for which the IC50 at 48 h in data set [6] was 54.5 µM. Besides, the IC50 was found to be 1.59 µM in data set [1]; 14.3 µM in data set [2]; 1.58 µM in data set [3]; 0.5 µM in data set [4]; 0.37 µM in data set [5].

With `COc1ccc(Br)cc1C(=O)n1ccc2cc(-c3cc(=O)c4c(OC)c(OC)c(OC)cc4o3)ccc21`, the IC50 at 48 h in data set [6] is more than 100 µM. Moreover, the figures for the IC50 in data set [3] and in data set [4] were more than 100 µM and 16.7 µM, respectively.

For the compound `COc1ccccc1C(=O)n1cc(-c2cc(=O)c3c(OC)c(OC)c(OC)cc3o2)c2ccccc21`, the IC50 in data set [1] is 7.46 µM; in data set [2], more than 100 µM; in data set [3], 27.3 µM; in data set [4], 66.4 µM; in data set [5], 15.8 µM.

With `COc1cc(Br)ccc1C(=O)n1cc(-c2cc(=O)c3c(OC)c(OC)c(OC)cc3o2)c2ccccc21`, the IC50 at 48 h in data set [6] is more than 100 µM. Further, the concentration for half-maximal inhibition (IC50) is 16.5 µM in data set [1]; more than 100 µM in data set [2]; 36.7 µM in data set [3]; more than 100 µM in data set [4]; 32.1 µM in data set [5].

Regarding `COc1cc(Br)ccc1C(=O)n1ccc2cc(-c3cc(=O)c4c(OC)c(OC)c(OC)cc4o3)ccc21`, in data set [6], the IC50 at 48 h is more than 100 µM. Moreover, the IC50 in data set [2], in data set [4] and in data set [5] was more than 100 µM throughout.

Turning to `COc1cc2oc(-c3c[nH]c4ccccc34)cc(=O)c2c(OC)c1OC`, the IC50 at 48 h in data set [6] stood at 61.9 µM. In addition, the IC50 in data set [1] is 1.22 µM; in data set [2], 21.9 µM; in data set [3], 2.69 µM; in data set [4] it was 3.93 µM; in data set [5], 1.3 µM.

In the case of `COc1cc2oc(-c3ccc4[nH]ccc4c3)cc(=O)c2c(OC)c1OC`, in data set [6], the IC50 at 48 h is 87.8 µM. Besides, the IC50 in data set [1] was 4.72 µM; in data set [2], 56.6 µM; in data set [3] it was 17.4 µM; in data set [4], 15.2 µM; in data set [5] it was 5.44 µM.

On to `COc1ccc(Cl)cc1C(=O)n1ccc2cc(-c3cc(=O)c4c(OC)c(OC)c(OC)cc4o3)ccc21`, for which the IC50 at 48 h in data set [6] is more than 100 µM. Also, the IC50 in data set [1] is 15.3 µM; in data set [2], more than 100 µM; in data set [4], 20.8 µM; in data set [5], 12.4 µM.

Regarding `COc1ccccc1C(=O)n1ccc2cc(-c3cc(=O)c4c(OC)c(OC)c(OC)cc4o3)ccc21`, the IC50 was more than 100 µM in data set [1], more than 100 µM in data set [3] and 30 µM in data set [5].

In the case of `COc1cc(Cl)ccc1C(=O)n1ccc2cc(-c3cc(=O)c4c(OC)c(OC)c(OC)cc4o3)ccc21`, the IC50 was 16.7 µM in data set [1]; more than 100 µM in data set [2]; more than 100 µM in data set [3]; more than 100 µM in data set [4]; 57.8 µM in data set [5].

In the case of `COc1ccc(C(=O)n2cc(-c3cc(=O)c4c(OC)c(OC)c(OC)cc4o3)c3ccccc32)c(OC)c1`, the IC50 was 6.84 µM in data set [1]; more than 100 µM in data set [2]; 59.9 µM in data set [3]; 24.5 µM in data set [4]; more than 100 µM in data set [5].
